The values that follow come from ChEMBL document CHEMBL4196054, “Facile synthesis of 1,2-dione-containing abietane analogues for the generation of human carboxylesterase inhibitors” (Eur J Med Chem, 2018).

For data set [1], the target named is T1, liver carboxylesterase 1 (CES1) (Homo sapiens, UniProt P23141).
T1 sequence (P23141 whole entry): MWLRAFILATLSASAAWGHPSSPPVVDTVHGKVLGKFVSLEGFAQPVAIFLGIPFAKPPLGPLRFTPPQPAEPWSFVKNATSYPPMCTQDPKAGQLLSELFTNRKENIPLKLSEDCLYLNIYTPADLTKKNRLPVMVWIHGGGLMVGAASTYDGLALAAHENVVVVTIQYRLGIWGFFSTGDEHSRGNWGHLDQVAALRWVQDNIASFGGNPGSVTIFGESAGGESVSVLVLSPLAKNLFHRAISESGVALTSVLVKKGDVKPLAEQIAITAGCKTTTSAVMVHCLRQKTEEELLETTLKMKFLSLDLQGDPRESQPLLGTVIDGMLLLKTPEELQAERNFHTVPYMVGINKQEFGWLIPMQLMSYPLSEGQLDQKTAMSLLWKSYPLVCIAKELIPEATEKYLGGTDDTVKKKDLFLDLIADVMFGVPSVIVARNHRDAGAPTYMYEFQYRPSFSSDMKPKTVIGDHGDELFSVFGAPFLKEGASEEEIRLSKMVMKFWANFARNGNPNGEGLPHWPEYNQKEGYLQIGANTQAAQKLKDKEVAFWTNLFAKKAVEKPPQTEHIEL
The data set is described as follows: Potency index, ratio of miltirone Ki to compound Ki for inhibition of human liver carboxylesterase 1. To be noted: read-out: Ratio Ki.

In data set [2] the target is Acetylcholinesterase (Homo sapiens) (UniProt P22303). The data set is described as follows: Inhibition of human AChE using acetylthiocholine as substrate at 5 uM by spectrophotometric analysis. Put shortly: (§1)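 Run like the carboxylesterase assay in 50mM Hepes pH7.4 with DMSO-dissolved inhibitor, reaction started by enzyme addition. Substrate is acetylthiocholine (AChE) or butyrylthiocholine (BChE). Inhibitor tested at a single 5µM concentration.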

The species named for data set [3] is Homo sapiens. The data set is described as follows: Selectivity index, ratio of Ki for human liver carboxylesterase 1 to Ki for human intestinal carboxylesterase.
The target in another data set is T2, Liver carboxylesterase 1 (Homo sapiens, UniProt P23141).
T2 sequence (P23141 whole entry): T1 sequence (P23141 whole entry)
Kind of data set: Inhibition of human liver carboxylesterase 1 using o-nitrophenyl acetate as substrate. Put shortly:
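Chromatographically pure human hCE1 in 50mM Hepes pH7.4 with 3mM o-nitrophenyl acetate. Inhibitor in DMSO, at least 8 concentrations, triplicates, compared against DMSO-only controls. Reaction started by enzyme addition. Data fitted to a multifactorial equation, the best inhibition model chosen by Akaike's information criterion, and Ki taken from the curve fits.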

Data set [4] can be described thus: Inhibition of human intestinal carboxylesterase using o-nitrophenyl acetate as substrate. Put shortly:
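Purified human intestinal CE (hiCE), chromatographically pure. Read in 96-well format with 3mM o-nitrophenyl acetate in 50mM Hepes, pH7.4. Inhibitors were added in DMSO and the reaction was started by adding enzyme. At least 8 inhibitor concentrations were run in triplicate against DMSO-only controls. Data were fitted to a multifactorial equation, the best model was chosen by Akaike's information criteria, and Ki was taken from the curve fits.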

The target of data set [5] is Cholinesterase (Homo sapiens) (UniProt P06276). Kind of data set: Inhibition of human BChE using butyrylthiocholine as substrate at 5 uM by spectrophotometric analysis. Put shortly: as §1
The species named for data set [6] is Homo sapiens. The data set is described as follows: Potency index, ratio of miltirone Ki to compound Ki for inhibition of human intestinal carboxylesterase.

Cholinesterase (Homo sapiens), sequence (P06276 whole entry): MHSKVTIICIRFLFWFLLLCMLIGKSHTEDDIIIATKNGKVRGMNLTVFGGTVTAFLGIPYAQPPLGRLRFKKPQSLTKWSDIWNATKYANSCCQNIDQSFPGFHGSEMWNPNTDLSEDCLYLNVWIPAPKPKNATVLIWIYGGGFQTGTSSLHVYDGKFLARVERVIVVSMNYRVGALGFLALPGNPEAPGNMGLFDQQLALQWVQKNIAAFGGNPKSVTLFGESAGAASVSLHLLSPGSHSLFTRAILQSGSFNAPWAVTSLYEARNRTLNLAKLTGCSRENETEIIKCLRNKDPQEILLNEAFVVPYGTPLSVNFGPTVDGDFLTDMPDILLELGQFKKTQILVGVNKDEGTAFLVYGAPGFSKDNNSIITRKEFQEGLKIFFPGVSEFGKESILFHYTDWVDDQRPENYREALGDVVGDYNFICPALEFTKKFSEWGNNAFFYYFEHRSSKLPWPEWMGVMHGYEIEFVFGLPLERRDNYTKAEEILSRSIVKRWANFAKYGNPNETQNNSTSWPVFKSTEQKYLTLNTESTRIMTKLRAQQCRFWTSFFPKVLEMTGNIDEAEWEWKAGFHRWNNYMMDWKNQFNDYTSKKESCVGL
Acetylcholinesterase (Homo sapiens), sequence (P22303 whole entry): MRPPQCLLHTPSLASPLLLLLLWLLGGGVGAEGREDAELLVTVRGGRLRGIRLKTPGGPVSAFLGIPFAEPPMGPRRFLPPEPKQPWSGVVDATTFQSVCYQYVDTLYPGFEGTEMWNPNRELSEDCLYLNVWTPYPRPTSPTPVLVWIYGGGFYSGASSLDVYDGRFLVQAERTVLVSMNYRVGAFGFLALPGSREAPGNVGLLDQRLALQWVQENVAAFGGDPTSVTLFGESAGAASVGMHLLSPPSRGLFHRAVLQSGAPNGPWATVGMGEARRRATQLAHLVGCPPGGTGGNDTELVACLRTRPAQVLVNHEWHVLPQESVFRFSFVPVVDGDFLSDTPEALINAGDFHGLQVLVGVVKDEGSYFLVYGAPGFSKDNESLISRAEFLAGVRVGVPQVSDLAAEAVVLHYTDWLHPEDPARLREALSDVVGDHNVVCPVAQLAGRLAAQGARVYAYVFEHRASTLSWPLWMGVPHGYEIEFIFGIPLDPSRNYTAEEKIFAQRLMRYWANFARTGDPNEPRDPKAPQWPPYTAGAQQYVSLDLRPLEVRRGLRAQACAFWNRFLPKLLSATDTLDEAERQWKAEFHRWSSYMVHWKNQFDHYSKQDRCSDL

Turning to `O=C1C(=O)c2c(ccc3c2CCCC3)C=C1F`, the selectivity ratio in data set [1] was 210. The inhibition (in general, the change of the read-out against control, counted positive when it falls) in data set [2] worked out at 16%; in data set [5], 62%. Also, the Ratio Ki in the data set listed under Homo sapiens [3] came out at 0.11. The inhibition constant (Ki) (in general, a dissociation constant, usually derived from enzyme kinetics or from competition with a known ligand) on Liver carboxylesterase 1 amounted to 12.2 nM; in data set [4], 112 nM.
As to `CC(C)C1=Cc2ccc3c(c2C(=O)C1=O)CCCC3(C)C` [MILTIRONE], the values for the inhibition in data set [2] and in data set [5] were 22% and 6%, respectively.
Turning to `CC1(C)CCc2ccc3c(c2C1)C(=O)C(=O)C=C3F`, the selectivity ratio in data set [1] worked out at 175. For the same compound, the inhibition in data set [2] was 10%; in data set [5], 15%. For the same compound, the Ratio Ki in the data set filed under Homo sapiens [3] worked out at 0.04. Moreover, the figures for the inhibition constant (Ki) (at Liver carboxylesterase 1; in data set [4]) were 14.4 nM and 386 nM, respectively.
Consider `O=C1C=Cc2ccc3c(c2C1=O)CCCC3`, for which the inhibition turned out to be 0% in data set [2] and 54% in data set [5]. Moreover, in the data set filed under Homo sapiens [3], the Ratio Ki worked out at 0.06. Besides, the figures for the Ki (at Liver carboxylesterase 1; in data set [4]) were 131 nM and 2180 nM, respectively.
As to `CC(C)C1=Cc2ccc3c(c2C(=O)C1=O)CC(C)(C)CC3`, the inhibition came to 20% in data set [2] and 4% in data set [5]. Moreover, the Ratio Ki in the data set listed under Homo sapiens [3] came to 60. The results for the inhibitory constant (Ki) (on Liver carboxylesterase 1; in data set [4]) were 1870 nM and 31.2 nM, respectively.
For `O=C1C(=O)c2c(ccc3ccccc23)C=C1F`, in that order: 8%, 3%, 0.48, 48.7 nM and 51.3 nM.
For `O=C1C=C(F)c2ccc3c(c2C1=O)CCCC3`, in that order: 4%, 33%, 0.15, 25.9 nM and 171 nM.
For the compound `CC(C)C1=Cc2ccc3c(c2C(=O)C1=O)CCCC3`, the values for the inhibition in data set [2] and in data set [5] were 16% and 1%, respectively. The Ki worked out at 1050 nM at Liver carboxylesterase 1 and 111 nM in data set [4].
On to `CC1(C)CCc2ccc3c(c2C1)C(=O)C(=O)C=C3`, for which the inhibition turned out to be 2% in data set [2] and 13% in data set [5]. Moreover, in the data set listed under Homo sapiens [3], the Ratio Ki stood at 0.09. Also, the Ki at Liver carboxylesterase 1 was found to be 31.9 nM; in data set [4] it was 341 nM.
As for `CC1=Cc2ccc3c(c2C(=O)C1=O)CCOC3`, the inhibition was 27% in data set [2] and 0% in data set [5]. Moreover, the Ki (at Liver carboxylesterase 1; in data set [4]) was not below 10000 nM throughout.
In the case of `CC1(C)CCc2ccc3c(c2C1)C(=O)C(=O)C(F)=C3F`, the inhibition is 4% in data set [2] and 1% in data set [5]. For the same compound, the Ratio Ki in the data set listed under Homo sapiens [3] was determined as 2.3. In addition, the values for the Ki (on Liver carboxylesterase 1; in data set [4]) were 102 nM and 43.3 nM, respectively.
In the case of `CC1(C)CCc2ccc3c(c2C1)C(=O)C(=O)C(F)=C3`, the inhibition came out at 3% in data set [2] and 23% in data set [5]. In addition, the Ratio Ki in the data set listed under Homo sapiens [3] turned out to be 2.9; in the data set filed under Homo sapiens [6], 3. Moreover, the inhibitory constant (Ki) was found to be 42 nM on Liver carboxylesterase 1 and 14.6 nM in data set [4].
In the case of `COC1=Cc2ccc3c(c2C(=O)C1=O)CC(C)(C)CC3`, the results for the inhibition in data set [2] and in data set [5] were 2% and 1%, respectively. Besides, the Ratio Ki in the data set filed under Homo sapiens [3] was determined as 0.3. Moreover, the inhibition constant Ki on Liver carboxylesterase 1 was found to be 42.5 nM; in data set [4] it was 159 nM.
Consider `O=C1C=Cc2ccc3ccccc3c2C1=O`, for which the values for the inhibition in data set [2] and in data set [5] were 16% and 13%, respectively. Besides, the Ratio Ki in the data set filed under Homo sapiens [3] was less than 0.06. The Ki on Liver carboxylesterase 1 is 942 nM; in data set [4], not below 10000 nM.
As for `CC1=CC(=O)C(=O)c2c1ccc1c2CCCC1`, the inhibition in data set [2] is 13%; in data set [5] it was 30%. For the same compound, the inhibition constant Ki was 25.1 nM at Liver carboxylesterase 1 and not below 10000 nM in data set [4].
`CC1=Cc2ccc3c(c2C(=O)C1=O)CC(C)(C)CC3`: the figures for the inhibition in data set [2] and in data set [5] were 0% and 1%, respectively. In addition, the Ratio Ki in the data set filed under Homo sapiens [3] is 27.6. Besides, the inhibition constant Ki was 2420 nM at Liver carboxylesterase 1 and 87.9 nM in data set [4].
For `CC1=Cc2ccc3c(c2C(=O)C1=O)CCCC3`, in that order: 5%, 4%, 2.9, 1220 nM and 423 nM.
As to `CC(C)C1=Cc2ccc3c(c2C(=O)C1=O)CCC(C)(C)C3`, the inhibition was 30% in data set [2] and 3% in data set [5]. In the data set listed under Homo sapiens [3], the Ratio Ki was 59.5. For the same compound, the Ki on Liver carboxylesterase 1 was 4200 nM; in data set [4], 70.7 nM.
For `CC1=Cc2ccc3c(c2C(=O)C1=O)CCC(C)(C)C3`, in that order: 1%, 2%, 2.7, 495 nM and 182 nM.
